*1 amine or outer side, *2 acyl side, *3 side chain or, on linkers, in order; H or OH if unused. Where a SMILES comes first, the peptide text is derived from it. Side-chain parts run from the residue outwards. [ ]: non-standard residue; d: D form. The star is where a group is joined. X1 = COc1cc2c3cc1OCCOc1cc4c(cc1OC)Cc1cc5c(OC)cc1Cc1cc(c(OCc6cn(CCC(=O)*)nn6)cc1C4)OCCOc1cc(c(cc1OC)Cc1cc(c(OC)cc1C3)OCCO5)C2; Pteroyl = Nc1nc2ncc(CNc3ccc(C(=O)*)cc3)nc2c(=O)[nH]1; γGlu = O=C(O)[C@H](CCC(=O)[*:2])N[*:1]; AEEEA = NCCOCCOCCOCC(=O)O; StBu = CC(C)(C)S*
How the values were obtained:
folate receptor (FR) = details: high affinity FR, 1:1 stoichiometry; cited from earlier work
[1] = target: reduced folate carrier (RFC); details: low affinity folate carrier RFC; cited from earlier work
[2] = at 300 K; cited from earlier work
KB (FR+) cells = experiment: MTT cell viability assay, KB cells; format: cell-based, human; details: 100 μM (highest concentration), 24 h incubation
Procedure, shortened: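 KB cells kept in RPMI-1640 (25 mM HEPES, 2 mM L-glutamine, 15% fetal calf serum, penicillin/streptomycin) and seeded at 25 000 per well overnight. Unlabelled test conjugate added in triplicate at final 0–100 μM for 24 h in the dark. Cells then DPBS-washed thrice and given MTT (5 mg/mL solution) for 3 h. Formazan was dissolved in DMSO and read at 540 nm. Viability is expressed as percent of untreated-control absorbance.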

[3] = Solubility in water after HPLC purification; format: physicochemical; details: after cleavage from solid support and reverse-phase HPLC purification
[4] = target: folate binding protein (FBP) (Bos taurus, UniProt P02702); experiment: Hyperpolarized 129Xe NMR with folate binding protein; details: 30 μM FBP, 30 and 60 μM biosensor, acetate buffer pH 5.0 with and without 10% glycerol, incubated 30 min
Chain of folate binding protein (FBP) (P02702 20-241): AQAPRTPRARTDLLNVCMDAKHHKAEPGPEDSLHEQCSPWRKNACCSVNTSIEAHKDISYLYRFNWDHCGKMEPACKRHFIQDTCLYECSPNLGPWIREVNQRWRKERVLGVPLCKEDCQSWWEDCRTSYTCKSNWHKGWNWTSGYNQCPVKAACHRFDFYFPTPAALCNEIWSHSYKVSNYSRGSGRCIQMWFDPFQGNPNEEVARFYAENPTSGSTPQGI

## CN1c2c(nc(N)[nH]c2=O)NCC1CNc1ccc(C(=O)N[C@@H](CCC(=O)O)C(=O)O)cc1 (stereo partly drawn) [5-methyltetrahydrofolate, 5-methyl tetrahydrofolate]
Folate receptor (FR)
  Kd: 0.1 to 1 nM
[1]
  dissociation constant: micromolar

## [Xe] [129Xe]
[2]
  water solubility: 4.2 mM atm^–1

## COc1cc2c3cc1OCCOc1cc4c(cc1OC)Cc1cc5c(OC)cc1Cc1cc(c(OCc6cn(CCC(=O)N[C@@H](CCCCNC(=O)CC[C@H](NC(=O)c7ccc(NCc8cnc9nc(N)[nH]c(=O)c9n8)cc7)C(=O)O)C(=O)N[C@@H](CCCCN)C(=O)N[C@@H](CCCNC(=N)N)C(=O)N[C@@H](CCCCN)C(=O)N[C@@H](CCCNC(=N)N)C(=O)N[C@@H](CCCCN)C(=O)NCCOCCOCCOCC(=O)N[C@@H](CCCNC(=N)N)C(=O)N[C@@H](CCCCN)C(=O)N[C@@H](CSSC(C)(C)C)C(=O)N[C@@H](CCCNC(=N)N)C(N)=O)nn6)cc1C4)OCCOc1cc(c(cc1OC)Cc1cc(c(OC)cc1C3)OCCO5)C2 [compound 24] (X1-K([γGlu-Pteroyl])KRKRK[AEEEA]RKC(StBu)R-NH2)
KB (FR+) cells
  viability (maximum toxicity): 23%
[3]
  solubility in water: readily soluble in water
[4]
  protein bound 129Xe NMR signal: no observable protein bound signal

From PMC4306503 (Bioconjugate Chemistry, 2014)
